Tests used:
[1] = Clearance in human liver microsomes; assay type: ADME, Microsome; details: read-out: CLH
[2] = target: T1, Nuclear receptor ROR-alpha (Homo sapiens, UniProt P35398); test: Inverse agonist activity at 6His-tagged RORA LBD (unknown origin) expressed in Escherichia coli assessed as inhibition of biotinylated SRC1-2 derived CPSSHSSLTERHKILHRLLQEGSPS-NH2 containing LXXLL coactivator peptide incubated for 3 hrs by TR-FRET assay
T1 sequence (P35398 whole entry): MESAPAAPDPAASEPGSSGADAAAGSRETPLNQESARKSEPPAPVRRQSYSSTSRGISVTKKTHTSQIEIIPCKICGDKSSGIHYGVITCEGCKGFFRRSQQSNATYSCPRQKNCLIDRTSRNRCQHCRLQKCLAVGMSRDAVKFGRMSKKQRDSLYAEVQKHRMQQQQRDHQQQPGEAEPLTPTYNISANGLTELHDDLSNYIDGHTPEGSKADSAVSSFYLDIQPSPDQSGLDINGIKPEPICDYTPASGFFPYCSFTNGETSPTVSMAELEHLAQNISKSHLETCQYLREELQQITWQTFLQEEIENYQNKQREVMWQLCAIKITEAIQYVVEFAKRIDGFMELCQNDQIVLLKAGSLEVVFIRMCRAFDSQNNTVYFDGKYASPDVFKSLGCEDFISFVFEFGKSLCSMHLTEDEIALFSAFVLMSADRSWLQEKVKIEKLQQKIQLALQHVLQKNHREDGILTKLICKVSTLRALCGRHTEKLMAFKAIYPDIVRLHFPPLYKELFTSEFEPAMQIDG

[3] = Lipophilicity, log D of the compound at pH 7.4 by reverse phase HPLC; assay type: physicochemical; details: buffer
Procedure, shortened: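 LogD at pH 7.4 determined by reverse-phase HPLC. Values are means of two or more independent assays.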

Homo sapiens [4] = test: Ex vivo drug penetration in human abdominal skin applied topically using flow-through diffusion cell assessed as compound flux through skin measured upto 24 hrs by LC-MS/MS based in vitro skin penetration assay; assay type: functional; details: Abdomen skin
Procedure, shortened: (§1)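 Ex vivo human skin dosed topically with a 2.75% (w/w) formulation in 30% ethanol, 30% PEG400, 20% diethylene glycol monoethyl ether and 20% glycerin (w/w). Cumulative amount in receptor solution (ng/cm2) was followed over 24 h. At 24 h, excess surface compound was removed, and epidermis and dermis were separated and homogenized to measure concentration (μg/g). Results are means with SEM.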

Homo sapiens [5] = test: Ex vivo drug penetration in human abdominal skin applied topically using flow-through diffusion cell assessed as compound concentration in skin epidermis measured upto 24 hrs by LC-MS/MS based in vitro skin penetration assay; assay type: functional; details: Abdomen skin; procedure, shortened: as §1
[6] = target: Voltage-gated inwardly rectifying potassium channel KCNH2 (Homo sapiens, UniProt Q12809); test: Displacement of [3H]-dofetilide from human ERG; assay type: toxicity
Procedure, shortened: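 Binding assay measuring displacement of [3H]dofetilide. Values are means of two or more independent assays.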

HeLa = test: Antagonist activity at RORC2 in human HeLa cells assessed as reduction in NR activity at 1 to 10 uM relative to control; assay type: cell-based; set-up: scale not given: the % may be the effect or the level left; details: dose 1-10 µM
Procedure, shortened: (§2)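 Multiplexed trans-FACTORIAL profiling: cells transfected with ligand-binding-domain chimeric constructs of 48 nuclear receptors fused to GAL4 DNA. Reporter RNA levels were measured. Compound was tested at 1 and 10 μM. Readout was fold change versus control, with a 20% change as the threshold for antagonist (reduction) or agonist (increase) effect.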

[7] = Inhibition of IL-17A production in human Th17 cells incubated for 6 days […]; assay type: functional, cell-based; details: Th17, 144 h
Procedure, shortened: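 Inhibition of IL-17A production by human primary Th17 cells. Values are means of two or more independent assays.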

[8] = Inverse agonist activity at 6His-tagged RORC2 LBD (unknown origin) expressed in Escherichia coli assessed as inhibition of biotinylated SRC1-2 derived CPSSHSSLTERHKILHRLLQEGSPS-NH2 containing LXXLL coactivator peptide incubated for 3 hrs by TR-FRET assay; set-up: species or system Homo sapiens
Procedure, shortened: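 TR-FRET cofactor recruitment measuring displacement of SRC1-2 coactivator peptide binding to histidine-tagged RORC2 ligand-binding domain. Values are means of two or more independent assays.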

PXR (NR1I2) = target: T2, PXR (NR1I2) (Homo sapiens, UniProt O75469); test: Agonist activity at PXR in human HeLa cells assessed as increase in NR activity at 10 uM relative to control; assay type: cell-based; details: read-out: Activity; procedure, shortened: as §2
T2 sequence (O75469 whole entry): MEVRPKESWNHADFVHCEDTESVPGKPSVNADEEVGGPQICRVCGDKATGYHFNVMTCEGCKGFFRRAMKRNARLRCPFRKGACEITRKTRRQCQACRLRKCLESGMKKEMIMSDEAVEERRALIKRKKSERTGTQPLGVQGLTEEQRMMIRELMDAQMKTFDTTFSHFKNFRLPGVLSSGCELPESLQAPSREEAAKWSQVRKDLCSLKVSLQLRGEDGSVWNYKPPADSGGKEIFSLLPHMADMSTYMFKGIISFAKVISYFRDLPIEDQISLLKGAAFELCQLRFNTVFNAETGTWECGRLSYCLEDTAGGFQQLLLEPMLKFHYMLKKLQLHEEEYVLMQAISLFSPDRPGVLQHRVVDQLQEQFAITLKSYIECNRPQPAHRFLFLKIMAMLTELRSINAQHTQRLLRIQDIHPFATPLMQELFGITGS

[9] = Passive apparent permeability in MDCKII-LE cells; assay type: ADME, cell-based, Canis lupus familiaris; details: dog, MDCK
Procedure, shortened: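 Passive permeability measured across RRCK (MDCKII-LE) cell monolayers. Values are means of two or more independent assays.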

Homo sapiens [10] = test: Ex vivo drug penetration in human abdominal skin applied topically using flow-through diffusion cell assessed as compound concentration in dermis layers measured upto 24 hrs by LC-MS/MS based in vitro skin penetration assay; assay type: functional, Abdomen skin; procedure, shortened: as §1
[11] = target: T3, Nuclear receptor ROR-beta (Homo sapiens, UniProt Q92753); test: Inverse agonist activity at 6His-tagged RORB LBD (unknown origin) expressed in Escherichia coli assessed as inhibition of biotinylated SRC1-2 derived CPSSHSSLTERHKILHRLLQEGSPS-NH2 containing LXXLL coactivator peptide incubated for 3 hrs by TR-FRET assay
T3 sequence (Q92753 whole entry): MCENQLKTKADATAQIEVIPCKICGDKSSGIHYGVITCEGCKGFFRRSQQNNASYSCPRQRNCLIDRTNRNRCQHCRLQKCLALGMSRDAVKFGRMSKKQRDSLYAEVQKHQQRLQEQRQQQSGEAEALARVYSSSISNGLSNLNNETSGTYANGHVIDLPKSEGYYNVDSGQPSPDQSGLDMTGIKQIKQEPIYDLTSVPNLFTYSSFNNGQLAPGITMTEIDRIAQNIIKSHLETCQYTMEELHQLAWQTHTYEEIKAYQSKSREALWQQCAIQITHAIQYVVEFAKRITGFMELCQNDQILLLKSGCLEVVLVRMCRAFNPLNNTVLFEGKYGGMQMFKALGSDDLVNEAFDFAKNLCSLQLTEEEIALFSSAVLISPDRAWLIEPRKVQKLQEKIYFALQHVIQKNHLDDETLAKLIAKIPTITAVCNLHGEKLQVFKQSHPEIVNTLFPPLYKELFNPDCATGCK

Voltage-gated inwardly rectifying potassium channel KCNH2, sequence (Q12809 whole entry): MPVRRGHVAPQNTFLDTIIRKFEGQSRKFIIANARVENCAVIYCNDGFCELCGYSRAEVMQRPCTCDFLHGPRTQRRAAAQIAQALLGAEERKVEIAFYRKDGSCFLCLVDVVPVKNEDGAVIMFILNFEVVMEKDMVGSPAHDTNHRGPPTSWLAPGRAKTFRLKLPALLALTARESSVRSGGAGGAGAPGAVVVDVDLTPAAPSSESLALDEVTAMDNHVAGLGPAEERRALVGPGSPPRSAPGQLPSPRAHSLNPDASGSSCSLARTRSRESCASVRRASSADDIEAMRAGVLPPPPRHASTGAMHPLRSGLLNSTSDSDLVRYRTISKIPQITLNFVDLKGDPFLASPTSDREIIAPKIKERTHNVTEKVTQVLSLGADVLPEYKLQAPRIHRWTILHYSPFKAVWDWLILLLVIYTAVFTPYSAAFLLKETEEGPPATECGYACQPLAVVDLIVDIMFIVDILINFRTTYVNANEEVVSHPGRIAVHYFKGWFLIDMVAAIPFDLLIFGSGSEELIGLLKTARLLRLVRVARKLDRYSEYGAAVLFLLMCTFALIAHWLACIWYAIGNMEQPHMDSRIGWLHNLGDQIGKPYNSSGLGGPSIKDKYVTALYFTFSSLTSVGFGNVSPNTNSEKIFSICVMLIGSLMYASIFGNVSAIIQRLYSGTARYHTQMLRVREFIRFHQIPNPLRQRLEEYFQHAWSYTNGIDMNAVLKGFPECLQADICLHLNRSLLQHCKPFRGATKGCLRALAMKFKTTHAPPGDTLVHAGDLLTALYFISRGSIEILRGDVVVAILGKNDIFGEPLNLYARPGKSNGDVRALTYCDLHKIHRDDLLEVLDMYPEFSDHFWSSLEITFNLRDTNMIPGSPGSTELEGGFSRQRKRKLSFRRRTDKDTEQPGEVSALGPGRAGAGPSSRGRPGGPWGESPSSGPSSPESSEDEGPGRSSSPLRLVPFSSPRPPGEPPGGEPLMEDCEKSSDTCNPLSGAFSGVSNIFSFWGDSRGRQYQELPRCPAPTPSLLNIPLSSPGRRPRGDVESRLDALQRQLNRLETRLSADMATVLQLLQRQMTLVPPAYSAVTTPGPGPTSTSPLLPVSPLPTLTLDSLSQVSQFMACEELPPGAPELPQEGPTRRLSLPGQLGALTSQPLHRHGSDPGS

SMILES	microsomal CLint [1] [µL/min/mg]	IC50 [2] [nM]	chromatographic logD [3]	IC50 [8] [nM]	activity at 10 µM (PXR (NR1I2)) [%]	Papp [9] [×10⁻⁶ cm/s]	IC50 [11] [nM]	Drug uptake (Homo sapiens [4]) [ng/cm2/h]	Drug uptake (Homo sapiens [5]) [µg/g]	Ki [6] [nM]	Activity (HeLa) [%]	IC50 [7] [nM]	Activity (Homo sapiens [10]) [µg/g]
Cc1c2cccc1NS(=O)(=O)CCCCC[C@H]1CN(CCN1C(=O)C(C)C)C2	223	> 25000	3.4	9.3	> 20	24	> 25000	28.1	92.7	37000	> 20	28	18.3
Cc1c2cc(C#N)cc1NS(=O)(=O)CCCCC[C@H]1CN(CCN1C(=O)C(C)C)C2	130	–	2.9	27	–	22	–	–	–	17000	–	65	–
Cc1c2cc(F)cc1NS(=O)(=O)CCCOCC1CN(CCN1C(=O)CC1CC1)C2 (stereo not drawn)	55	–	2.1	120	–	–	–	–	–	–	–	110	–
Cc1c2cc(F)cc1NS(=O)(=O)N(C)CCCCC1CN(CCN1C(=O)CC1CC1)C2 (stereo not drawn)	> 320	–	3.5	14	–	21	–	–	–	–	–	26	–
O=C(CC1CC1)N1CCN2Cc3cc(F)cc(c3)NS(=O)(=O)CCCCCC1C2 (stereo not drawn)	80	–	3.6	2400	–	11.7	–	–	–	–	–	> 10000	–
Cc1c2cc(F)cc1NS(=O)(=O)CCCCCC1CN(CCN1C(=O)CC1CC1)C2 (stereo not drawn)	260	–	3.2	69	–	12.4	–	–	–	–	–	55	–
Cc1c2cc(F)cc1NS(=O)(=O)CCCCC1CN(CCN1C(=O)CC1CC1)C2 (stereo not drawn)	71	–	3.3	620	–	24.7	–	–	–	–	–	2600	–
Cc1c(CN2CCN(C(=O)CC3CC3)[C@@H](C)C2)cc(F)cc1NS(=O)(=O)c1ccc(F)cc1	53	–	4.7	12	–	4.5	–	–	–	1800	–	141	–
Cc1c2cc(F)cc1NS(=O)(=O)NCCCCC1CN(CCN1C(=O)CC1CC1)C2 (stereo not drawn)	160	–	2.9	150	–	18.4	–	–	–	–	–	170	–

These reach a lower IC50 [8]. Values come first.

microsomal CLint [1] [µL/min/mg]	IC50 [2] [nM]	chromatographic logD [3]	IC50 [8] [nM]	activity at 10 µM (PXR (NR1I2)) [%]	Papp [9] [×10⁻⁶ cm/s]	IC50 [11] [nM]	SMILES	Drug uptake (Homo sapiens [4]) [ng/cm2/h]	Drug uptake (Homo sapiens [5]) [µg/g]	Ki [6] [nM]	Activity (HeLa) [%]	IC50 [7] [nM]	Activity (Homo sapiens [10]) [µg/g]
68	–	5.3	2.1	–	1.3	–	Cc1c(CN2CCN(C(=O)C3CCCC3)[C@@H](C)C2)cc(F)cc1NS(=O)(=O)c1ccc(F)cc1	–	–	4000	–	6.5	–
205	–	3.8	5.2	–	19	–	Cc1c2cc(F)cc1NS(=O)(=O)CCCCC[C@H]1CN(CCN1C(=O)C(C)C)C2	–	–	19000	–	87	–
239	–	4.5	5.4	–	6.5	–	Cc1c(CN2CCN(C(=O)C3CCCC3)[C@@H](C)C2)cc(F)cc1NC(=O)c1cccc(C#N)c1	–	–	3600	–	16	–
200	–	4.3	2.4	–	17	–	Cc1c2cc(Cl)cc1NS(=O)(=O)CCCCC[C@H]1CN(CCN1C(=O)C(C)C)C2	–	–	11000	–	2.2	–

— ChEMBL document CHEMBL5223178, “Macrocyclic Retinoic Acid Receptor-Related Orphan Receptor C2 Inverse Agonists” (ACS Med Chem Lett, 2023)
